This series is described as follows: Toxicity liver stage against HepG2, at 10uM. Type of series: cell-based. Details: test concentration 10 uM, cell line HepG2-A16-CD81EGFP. The settings on record: human, HepG2-A16-CD81EGFP cells; read-out: INHIBITION
The method in brief:
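Uninfected HepG2-A16-CD81EGFP cells, 3 × 10^3 per well, 1536-well, plated on prespotted compound at 10 μM final, parasite-free screening media added to match infected plates; puromycin 10 μM positive, DMSO 0.5% negative; run in parallel with 48 h PbLuc assay at 37 °C, 5% CO2; viability by CellTiter-Glo luminescence, normalized to controls.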
In the case of `CC1(C)Cc2ccccc2-c2nc(NCCCO)[nH]c(=O)c21`, the cytotoxicity at 10 µM was 3.57%.

As to `COc1cc(OC)cc(C2NC(=O)CN2Cc2ccc(Br)cc2)c1` (stereo not given), the cytotoxicity at 10 µM was -6.67%.

Regarding `Cc1cn2nc(N3CCCC3C(=O)N3CCN(C)CC3)sc2n1` (stereo not given), the cytotoxicity at 10 µM is -12.6%.

Regarding `CSc1ccccc1C(=O)NCCC(O)c1ccco1` (stereo not given), the cytotoxicity at 10 µM is -9.95%.

Take `CCc1cnc(N2CC[C@@H]3CN(C(C)=O)CCO[C@@H]3C2)nc1`: the cytotoxicity at 10 µM is 9.1%.

As to `O=C(c1ccoc1)N1CC[C@@H]2[C@@H](CC1)OCCN2c1cccnc1`, the cytotoxicity at 10 µM was determined as 11.1%.

`CCOCc1nn(CC2CC2)c2c1CN(C(=O)c1ccno1)CC2`: the cytotoxicity at 10 µM is 1.99%.

Regarding `COc1cc(N2CC[C@@H]3O[C@@H](c4ccnc(C)n4)C[C@H]3C2)ncn1`, the cytotoxicity at 10 µM was determined as 23.1%.

`Fc1cccc(N2CCc3ncnc(C4CC4)c3CC2)c1`: the cytotoxicity at 10 µM came to 11.9%.

For `COCCn1cc(-c2cc(C(=O)N3CCCC3)c3ccccn23)nc1C`, the cytotoxicity at 10 µM amounted to 8.61%.

As to `COc1cc(N2CC[C@H]3OCC[C@@]3(COc3nccc(C)n3)C2)ncn1`, the cytotoxicity at 10 µM stood at 11.8%.

`Cc1cc2nc(SCC(=O)N3CCOCC3)n(CCC(C)C)c(=O)c2[nH]1`: the cytotoxicity at 10 µM amounted to 10.8%.

Consider `CCc1cccc(-n2nnc(C(=O)O)c2-c2ccncc2)c1`, for which the cytotoxicity at 10 µM turned out to be 7.77%.

In the case of `Cn1nc(C(=O)N2CCOCC2)cc1C(=O)Nc1cc(Cl)cc(Cl)c1`, the cytotoxicity at 10 µM is 27.9%.

On to `CCc1noc(C2CCCCN2C(=O)c2ccc(C)o2)n1` (stereo not given), for which the cytotoxicity at 10 µM was determined as 14%.

For the compound `CC(C)N1CCC(c2cnc(-c3cncnc3)cn2)CC1`, the cytotoxicity at 10 µM stood at 2.55%.

As for `CC(=O)N1CCN(CCCOc2ccccc2F)CC(C(N)=O)C1` (stereo not given), the cytotoxicity at 10 µM is -28.7%.

Take `CNC(=O)c1cn[nH]c1C1(C)CCCN(Cc2nccn2C(C)C)C1` (stereo not given): the cytotoxicity at 10 µM is -2.73%.

Take `COc1ccc(C2Nc3cc(Cl)ccc3C3=NCCN32)cc1CO` (stereo not given): the cytotoxicity at 10 µM was -19.3%.

For the compound `CC[C@@H]1C[C@H](C(F)(F)F)n2nc(C3CCN(S(=O)(=O)CC)CC3)cc2N1`, the cytotoxicity at 10 µM was -28.2%.

For the compound `O=C1CO[C@H]2CN(Cc3ccccc3Br)C[C@@H]2N1`, the cytotoxicity at 10 µM was 2.13%.

Take `CN(CC1(O)CCN(c2ccccn2)C1)C(=O)Cc1ccsc1` (stereo not given): the cytotoxicity at 10 µM was -11.7%.

Consider `CCn1ncc(CN2C[C@@H]3CCCN3C[C@@H]2CCSC)c1C`, for which the cytotoxicity at 10 µM is -27.3%.

Take `O=C1NC2(Cc3ccccc31)CN(CC1CCCC1)C2`: the cytotoxicity at 10 µM worked out at 7.58%.

Turning to `CCCn1nnnc1CN(CC)CC1COc2ccccc2O1` (stereo not given), the cytotoxicity at 10 µM was 13.3%.

For `COc1cccc(C(=O)NS(=O)(=O)c2cc(Cl)sc2Cl)c1OC(F)F`, the cytotoxicity at 10 µM was -0.268%.

Regarding `CC(=O)Nc1ccc(CNCC(O)c2ccc(Cl)cc2)cc1` (stereo not given), the cytotoxicity at 10 µM was -8.74%.

For the compound `CCN(CC)S(=O)(=O)c1ccc(CNC(=O)N2CCC(C#N)CC2)cc1`, the cytotoxicity at 10 µM was determined as 20%.

Turning to `Cc1ccc(F)c(S(=O)(=O)NCc2cccc(CS(C)(=O)=O)c2)c1`, the cytotoxicity at 10 µM was -7.61%.

On to `Cc1nc(CNC(C)c2ccc(S(=O)(=O)N(C)C)cc2)no1` (stereo not given), for which the cytotoxicity at 10 µM is -4.32%.

As to `O=C(O)c1cc(S(=O)(=O)Nc2cccc3c2OCCO3)ccc1F`, the cytotoxicity at 10 µM was determined as 12.3%.

Turning to `COc1cc(CN(C)C(=O)NCc2cccc3c2OCO3)ccc1SC`, the cytotoxicity at 10 µM is -6.08%.

For `Cc1c(C(=O)NCC(C)C)nnn1-c1cccc2c1CCN(CCO)C2`, the cytotoxicity at 10 µM came to 8.09%.

In the case of `Cc1cnn(CC2CCCN2C(=O)CCc2ccco2)c1` (stereo not given), the cytotoxicity at 10 µM is -4.7%.

Turning to `O=C(c1cccnc1O)N1CCC(COc2ccccc2)CC1`, the cytotoxicity at 10 µM was found to be 9.53%.

With `CSC1(CNc2ncc(Br)cn2)CCOCC1`, the cytotoxicity at 10 µM was -8.93%.

As to `CC(C)OCc1cccc(NC(=O)N(C)Cc2ncnn2C)c1`, the cytotoxicity at 10 µM came to 4%.

For `CCCNC(=O)C1CCN(CC2(O)CCC(C)CC2)CC1` (stereo not given), the cytotoxicity at 10 µM turned out to be 4.55%.

Regarding `COc1ccsc1C(=O)Nc1cc(Br)c(=O)n(C)c1`, the cytotoxicity at 10 µM is -11%.

For the compound `CS(=O)(=O)Cc1noc(CN2CCN(c3ccccc3Cl)CC2)n1`, the cytotoxicity at 10 µM came out at 5.09%.

With `OC1(CNC2CCN(Cc3ccncc3)CC2)CCc2ccccc21` (stereo not given), the cytotoxicity at 10 µM was -1.41%.

As to `c1nc(N2CCCCC2Cn2cncn2)c2ccsc2n1` (stereo not given), the cytotoxicity at 10 µM is -2.49%.

Regarding `COc1cccc(S(=O)(=O)CCN2CCCN(C(C)=O)CC2)c1`, the cytotoxicity at 10 µM is -10.4%.

Take `CC1CN(C)c2ccccc2CN1C(=O)c1ccncc1` (stereo not given): the cytotoxicity at 10 µM was -23.4%.

`CO[C@H]1CO[C@@]2(CCCN(C(=O)N3CCCC3)C2)C1`: the cytotoxicity at 10 µM is -108%.

On to `O=C(c1cccs1)N1CCC2(CC1)CCN(S(=O)(=O)C1CC1)CC2`, for which the cytotoxicity at 10 µM is -106%.

On to `Nc1ncccc1CN1CCCn2nc(CCC(=O)NC3CC3)cc2C1`, for which the cytotoxicity at 10 µM came out at 1.45%.

In the case of `O=C1CCOCCN1Cc1ccc(Cl)c(Cl)c1`, the cytotoxicity at 10 µM was 3.3%.

Regarding `Cc1ccc(-n2ccnc2-c2cn(C3CCNCC3)nn2)c(Cl)c1`, the cytotoxicity at 10 µM was 3.07%.

Take `CC(C)c1ncc(CN2C[C@@H](CN3CCCC3)[C@@H](CO)C2)cn1`: the cytotoxicity at 10 µM was -7.3%.

With `CC(=O)c1ccc(-c2cnn(CC(=O)Nc3ccnn3C)c2)nc1`, the cytotoxicity at 10 µM was determined as 1.99%.

Take `O=C(c1cccnc1SC/C=C/c1ccccc1)N1CC[C@H](O)C1`: the cytotoxicity at 10 µM is -9.66%.

Regarding `Cc1cccc(N2CCN(CCC(=O)NCc3cnc(C)cn3)CC2)c1`, the cytotoxicity at 10 µM was -1.48%.

`CC(C)CN1C(=O)CC[C@H]2CN(C(=O)Cn3ccccc3=O)CC[C@H]21`: the cytotoxicity at 10 µM was -7.37%.

Consider `C=C(C)COc1cccc(C(=O)N2CCC3(CC2)CN(C)CCN3C)c1`, for which the cytotoxicity at 10 µM was -52.4%.

Turning to `COc1ccccc1-n1cc(C(=O)NCCCn2nc(C)nc2C)cn1`, the cytotoxicity at 10 µM was found to be 5.02%.

Take `Cc1cnn(C(C)C2CC2)c1NC(=O)c1ccc(Cn2cnnn2)cc1` (stereo not given): the cytotoxicity at 10 µM is -2.06%.

On to `Clc1cccnc1N1CCC(C2CCN(Cc3cccnc3)CC2)C1` (stereo not given), for which the cytotoxicity at 10 µM was determined as 2.92%.

On to `CC(C)[C@H]1CN(Cc2ccccc2C#N)C[C@@H]1NC(=O)C1CCOCC1`, for which the cytotoxicity at 10 µM stood at 1.47%.

With `COc1ccc(NC2CCCN(Cc3cnc(N(C)C)s3)C2)cc1` (stereo not given), the cytotoxicity at 10 µM amounted to 0.88%.

As for `CN1CCCC2(CCN(C(=O)Cc3cc4c(cc3Cl)OCCO4)C2)C1=O` (stereo not given), the cytotoxicity at 10 µM turned out to be 10.1%.

Take `Cc1nc2c(c(NC3CCN(Cc4cccnc4)CC3)n1)CCNCC2`: the cytotoxicity at 10 µM was -1.14%.

Take `CC(C)c1nnc2n1CCN(C(=O)c1cc3cc(F)ccc3[nH]1)C2`: the cytotoxicity at 10 µM stood at 3.98%.

`COc1ccc(OC2CCN(Cc3ccn(C)c(=O)c3)CC2)cc1`: the cytotoxicity at 10 µM was -5.25%.

As for `CCc1csc(C2CCCN(C(=O)c3ncccn3)C2)n1` (stereo not given), the cytotoxicity at 10 µM is -1.92%.

Consider `Cc1cnn(C2CN(CC(=O)NCCc3cccs3)C2)c1`, for which the cytotoxicity at 10 µM is -3.92%.

On to `Cc1nc(C)n(CC2CN(Cc3cccc(OC(C)C)c3)CCO2)n1` (stereo not given), for which the cytotoxicity at 10 µM was -5.44%.

Regarding `CC(C)(C)c1ncc(C(=O)NCCNC(=O)Cc2ccccc2)s1`, the cytotoxicity at 10 µM was -6.44%.

In the case of `COCCN1CCC(CNC(=O)C2(c3ccccc3)CCC2)C1` (stereo not given), the cytotoxicity at 10 µM was -5.36%.

As to `c1ccc2oc(CCCN3CCCC(Cn4cncn4)C3)nc2c1` (stereo not given), the cytotoxicity at 10 µM is -27.8%.

On to `COc1ccc(Cl)cc1NCC(=O)NCCNc1ncccn1`, for which the cytotoxicity at 10 µM is -9.24%.

As for `CC(C(=O)N1CCC(Nc2cccnn2)CC1)n1cccn1` (stereo not given), the cytotoxicity at 10 µM was -9.17%.

In the case of `Cc1nnc2n1CCN(Cc1ncc(-c3ccc(F)cc3)o1)C2`, the cytotoxicity at 10 µM is -10.7%.

Turning to `COc1ccc(NC(=O)C2CC(=O)N(C)C2)cn1` (stereo not given), the cytotoxicity at 10 µM is -16.5%.

Take `Cc1cc(C)n(CC2CCCN2CC(=O)N(C)Cc2ccc(C)o2)n1` (stereo not given): the cytotoxicity at 10 µM was -15.4%.

Consider `Cc1cnn(CCC(=O)N2CCCC(c3cc(C)[nH]n3)C2)c1` (stereo not given), for which the cytotoxicity at 10 µM was -23.6%.

For the compound `Cn1cnnc1C1CCCN(C(=O)COCc2ccccc2)C1` (stereo not given), the cytotoxicity at 10 µM is -18.1%.

With `Fc1cccc(Oc2ccc(CNCC3CNc4ccnn4C3)cn2)c1` (stereo not given), the cytotoxicity at 10 µM is -7.16%.

With `COC(=O)c1cccc(NC(=O)CCn2nc(-c3cccs3)oc2=O)c1`, the cytotoxicity at 10 µM is -8.13%.

Turning to `Cc1ccc(N2CCCN(C(=O)C3(C#N)CCCCC3)CC2)nn1`, the cytotoxicity at 10 µM is -7.7%.

In the case of `c1ccc(Cn2cccn2)c(CNCC2CNc3ccnn3C2)c1` (stereo not given), the cytotoxicity at 10 µM was -10.7%.

Turning to `COc1ncccc1C(=O)N1CCCC(c2cc(C)[nH]n2)C1` (stereo not given), the cytotoxicity at 10 µM is -7.49%.

`CC(C)CN1C(=O)CCC12CCC(NC(=O)NCc1cccnc1)CC2` (stereo not given): the cytotoxicity at 10 µM was -118%.

Regarding `Cn1cc(C(=O)NC[C@H]2OC[C@@H]3CCN(C4CCOCC4)C[C@@H]32)cn1`, the cytotoxicity at 10 µM was 8.01%.

As for `CC(C)CN1CCc2[nH]nc(C(=O)N3CCCC3)c2C1`, the cytotoxicity at 10 µM was -98.9%.

Consider `CC(=O)N1CCc2ncn(C)c2C1C(=O)N1CCCC1` (stereo not given), for which the cytotoxicity at 10 µM worked out at 1.9%.

Take `Cc1nc(C)c2c(n1)CCN(Cc1nccn1C)CC2`: the cytotoxicity at 10 µM was -122%.

For `Cn1nccc1-c1nnn2c1COCC(CNCC1CC1)C2` (stereo not given), the cytotoxicity at 10 µM was -98.8%.

With `O=C(C1CCC1)N1CCC2(CCN(Cc3cccc(F)c3)CC2)CC1`, the cytotoxicity at 10 µM is -4.29%.

With `Cc1ccc(CN2Cc3nccn3CC(Cn3cccn3)C2)s1` (stereo not given), the cytotoxicity at 10 µM is -101%.

In the case of `CC(C)CN1CC[C@@H]2[C@H](CC1)N(S(C)(=O)=O)CCS2(=O)=O`, the cytotoxicity at 10 µM was 2.05%.

Turning to `Cc1n[nH]c(C)c1CNCC(O)c1cccc(Cl)c1` (stereo not given), the cytotoxicity at 10 µM turned out to be 4.91%.

Take `O=C(c1ccsc1)N1CCc2onc(COc3ccccn3)c2C1`: the cytotoxicity at 10 µM stood at 6.43%.

With `c1cnc(N2CCC3(COCCN(CC4CC4)C3)C2)nc1` (stereo not given), the cytotoxicity at 10 µM was 0.668%.

In the case of `CCOCCC(=O)N1C[C@@H]2CC[C@H]1CN(Cc1ccncc1)C2`, the cytotoxicity at 10 µM is -11.1%.

The values are drawn from ChEMBL document CHEMBL4513216, “Probing the Open Global Health Chemical Diversity Library for Multistage-Active Starting Points for Next-Generation Antimalarials” (ACS Infect Dis, 2020).
